From PubChem
This is a sample that favours compounds with a hit; in the whole collection about 1.8% have one here.
DNMT1 block: human DNMT1 methyltransferase inhibitors, primary screen, biochemical, molecular beacon, fluorescence, HinP1I cleavage, uHTS; DNA (cytosine-5)-methyltransferase 1 (Homo sapiens), P26358; inhibition (reported as % activation of signal), % at 10 µM; 0.83% of 360,000 active; AID 588458, 2011; in the data active = inhibition above about 50%
Scp-1 inhibitor: Scp-1 phosphatase inhibitors, primary screen, biochemical, colorimetric, uHTS | Carboxy-terminal domain RNA polymerase II polypeptide A small phosphatase 1 (Homo … | Recombinant Scp1, phosphopeptide, malachite green phosphate absorbance | inhibition, % at 20 µM | 0.88% of 340,000 active | AID 493091, 2011;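 active = inhibition above about 50% at 20 µM, limit read from the data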
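Test system – truncated SCP-1 phosphatase (76-261aa) · Reagent – Phosphorylated 17-residue peptide substrate · Incubation – 45 min room-temperature reaction, 5 min colour, 30 min stabiliser · Detection – colorimetric phosphate reagent with accelerator and stabiliser, absorbance at 630 nm · Measure – % inhibition at 20 µM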
LMPTP block: LMPTP phosphatase inhibitors, primary screen, biochemical, fluorescence intensity, uHTS | recombinant LMPTP-A, OMFP fluorogenic substrate | inhibition, % at 20 µM | 0.22% of 360,000 active | AID 651560, 2012;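 active = compounds that cut the enzyme signal by at least half of the control window in the single-dose screen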
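test system = LMPTP-A | amount = 0.625 nM LMPTP-A final | reagent = fluorogenic phosphatase substrate OMFP at 400 µM final | incubation = 50 min at room temperature | benchmarks = no-enzyme low control, uninhibited high control | medium = Bis-Tris pH 6.0, DTT, detergent | signal = fluorescence intensity of OMFP turnover product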
HKDC1 inh: HKDC1 hexokinase inhibitors, primary screen, biochemical, fluorescence, uHTS; recombinant HKDC1, G6PDH/diaphorase resazurin coupled fluorescence; 0.16% of 340,000 active; inhibition, % at 20 µM;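 active = inhibition above about 35% when tested at 20 µM, limit read from the data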
Target sequence (Q2TB90 whole entry, looked up): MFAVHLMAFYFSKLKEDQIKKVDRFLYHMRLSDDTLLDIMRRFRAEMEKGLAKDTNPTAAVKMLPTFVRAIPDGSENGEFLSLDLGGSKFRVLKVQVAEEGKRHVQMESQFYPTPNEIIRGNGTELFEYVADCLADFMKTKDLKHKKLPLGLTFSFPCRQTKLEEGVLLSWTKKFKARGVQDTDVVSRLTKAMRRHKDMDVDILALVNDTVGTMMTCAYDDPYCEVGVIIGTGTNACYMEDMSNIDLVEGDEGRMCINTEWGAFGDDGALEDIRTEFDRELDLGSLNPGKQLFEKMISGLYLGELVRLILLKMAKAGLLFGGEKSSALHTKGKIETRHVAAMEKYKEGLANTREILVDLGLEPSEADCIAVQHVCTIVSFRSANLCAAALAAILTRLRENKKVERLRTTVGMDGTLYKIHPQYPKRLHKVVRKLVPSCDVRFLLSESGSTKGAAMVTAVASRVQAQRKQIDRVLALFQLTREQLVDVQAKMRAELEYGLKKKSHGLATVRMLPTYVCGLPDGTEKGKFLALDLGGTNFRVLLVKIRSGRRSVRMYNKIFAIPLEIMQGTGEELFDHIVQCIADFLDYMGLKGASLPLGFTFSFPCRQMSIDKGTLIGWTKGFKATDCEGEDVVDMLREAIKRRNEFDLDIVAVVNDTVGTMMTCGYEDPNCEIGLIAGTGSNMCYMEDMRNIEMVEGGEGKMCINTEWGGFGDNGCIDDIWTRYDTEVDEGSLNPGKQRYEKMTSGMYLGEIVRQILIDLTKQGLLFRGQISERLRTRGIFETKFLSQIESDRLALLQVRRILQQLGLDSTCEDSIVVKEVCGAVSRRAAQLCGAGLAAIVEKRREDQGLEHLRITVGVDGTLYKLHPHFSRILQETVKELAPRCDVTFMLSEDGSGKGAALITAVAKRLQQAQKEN
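Assay system: recombinant HKDC1 hexokinase; detection: coupled resazurin fluorescence, excitation 525 nm, emission 613 nm; benchmarks: DMSO-plus-enzyme-mix negative control, buffer-substituted positive control; compound dosing: single 20 µM dose; schedule: 90 min at room temperature in dark; also added: glucose plus 1 mM ATP as hexokinase substrates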
STEP block: STEP phosphatase inhibitors, primary screen, biochemical, fluorescence intensity, uHTS; Tyrosine-protein phosphatase non-receptor type 5 (Homo sapiens), P54829; recombinant STEP, OMFP fluorogenic substrate; inhibition, % at 20 µM; 0.25% of 360,000 active;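 active = inhibition at 20 µM, scaled per plate between control wells, above about 37%, limit read from the data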
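System: isolated STEP enzyme; schedule: 20 min enzyme reaction at room temperature, protected from light; medium: Bis-Tris buffer pH 6.0, 2.5 mM DTT, 0.005% Tween 20; signal: fluorescence, 480/540 nm; dosing: single compound dose of 20 µM, 1% DMSO final; also added: OMFP substrate, 25 µM final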
SUMO1 PPI mod: modulators of SUMO1 protein-protein interactions, primary screen, biochemical, uHTS. inhibition, % at 20 µM. Small ubiquitin-related modifier 1 (Homo sapiens), P63165. 0.33% of 360,000 active. SUMO1 binding to a labelled peptide, TR-FRET, 1 h; in the data active = inhibition above about 37%
Scp1 confirm: Scp-1 phosphatase inhibitors, retest, confirmation, biochemical, colorimetric, single concentration | 61% of 2,500 active | AID 540281, 2011 | shares compounds with Scp-1 inhibitor | recombinant SCP-1 catalytic domain, phosphate release, malachite green absorbance | inhibition, % at 20 µM
Scp-1 MG ctr: colorimetric readout interference by compounds, confirmation, artefact control for Scp-1 inhibitor project, biochemical, single concentration; shares compounds with Scp-1 inhibitor; 2,500 tested, under 10 active; Colorimetric interference counterscreen, malachite green absorbance 630 nm; apparent inhibition (interference), % at 20 µM;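 also: compounds added after enzyme reaction finished so only phosphate colour detection is probed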
Scp1 DSF: Scp-1 binding by thermal shift, confirmation, orthogonal assay for Scp-1 inhibitor project, biophysical, differential scanning fluorimetry | shares compounds with Scp-1 inhibitor | Recombinant SCP1, Sypro Orange thermal shift Tm | thermal shift relative to vanadate control, % at 40 µM | 25% of 1,500 active;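 active = substances whose mean melting-temperature shift, as a percentage of the reference inhibitor's shift, reaches about 5.3%, limit read from the data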
A number is an active result; . = inactive; / = not tested or not shown.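 The calls were made as follows, unless noted: active = inhibition of at least 30% at 20 µM; inactive = the rest.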

SMILES | DNMT1 block | Scp-1 inhibitor | LMPTP block | HKDC1 inh | STEP block | SUMO1 PPI mod | Scp1 confirm | Scp-1 MG ctr | others
CCn1c(/C=C/c2c(C)n(CC)c3ccccc23)nc2ccccc2c1=O | . | . | . | . | . | . | / | /
O=C(Nc1ccc(F)cc1)C1CCC(CNc2c(N3CCCCC3)c(=O)c2=O)CC1 (stereo not drawn) | . | . | . | . | . | . | / | /
Cc1ccc(NC(=O)CN(C)S(=O)(=O)c2ccc3c(c2)n(C)c(=O)c(=O)n3C)c(C)c1 | . | . | . | . | . | . | / | /
CCOC(=O)c1c(C)[nH]c(C)c1S(=O)(=O)N1CCN(c2ccc([N+](=O)[O-])cc2)CC1 | . | . | . | . | . | . | / | /
Cc1ccc2c(c1)NC(=O)C(CC(=O)Nc1ccc(CN3CCC(C)CC3)cc1)O2 (stereo not drawn) | . | 52 | . | . | . | . | . | .
COc1ccc(Cl)cc1S(=O)(=O)N1CCC(C(=O)NCC2CCCO2)CC1 (stereo not drawn) | . | . | . | . | . | . | / | /
O=C1/C(=C\c2cccc([N+](=O)[O-])c2O)SC(=S)N1Cc1ccccc1 | . | 73.3 | . | . | . | . | . | .
CCN1CCN(c2ccc(NC(=O)c3cc4ccccc4cc3OC)cc2C)CC1 | . | 64.6 | . | . | . | . | . | .
Cn1nnnc1SCC1=C(C(=O)O)N2C(=O)C(NC(=O)C3CC3c3ccccc3)C2SC1 (stereo not drawn) | . | 58.7 | . | . | . | . | 70.3 | . | Scp1 DSF=.
NCCCCC(=O)O | . | 54.5 | . | . | . | . | . | .
Cn1c(NC(=O)c2ccc(C(C)(C)C)cc2)cc(=O)n(C)c1=O | . | . | . | . | . | . | . | .
N=c1nc2n(cc1F)C1OC(CO)C(O)C1O2 (stereo not drawn) | . | 71.5 | . | . | . | . | . | .
C=CCn1c(=NC(=O)c2sc3ccccc3c2Cl)sc2cc(S(N)(=O)=O)ccc21 | . | 88.2 | . | . | . | . | 78.2 | . | Scp1 DSF=.
O=C(N/N=C/c1cc(Cl)cc([N+](=O)[O-])c1O)c1cc(-c2ccccn2)nc2ccccc12 | . | 103.5 | . | . | . | . | 88.0 | . | Scp1 DSF=12.1
COc1ccc(-n2c(C)cc(/C=C3\C(=O)NN(c4ccccc4)C3=O)c2C)cc1 | . | . | . | . | . | . | / | /
CCOC(=O)CN1C(=O)S/C(=C/c2ccco2)C1=O | . | . | . | . | . | . | / | /
Cc1ccc(S(=O)(=O)N2CCN(C(=O)Cc3ccc(S(=O)(=O)N4CCOCC4)s3)CC2)cc1 | . | . | . | . | . | . | / | /
Cn1c(NC(=O)CCC2CCCCC2)cc(=O)n(C)c1=O | . | . | . | . | . | . | . | .
O=C(CC[C@H]1O[C@@H](n2ccc(=O)[nH]c2=O)[C@H](O)[C@@H]1O)N1CCN(c2ccccn2)CC1 | . | / | . | / | . | . | / | /
Cn1ncc(Br)c1C(=O)N/N=C/c1cccc(OC2CSC2)c1 | . | . | . | . | . | . | / | /
COc1ccc(Cl)cc1NC(=O)C/C(C)=N/NC(=O)c1ccccc1[N+](=O)[O-] | . | . | . | . | . | . | / | /
COc1ccccc1-n1cnc2c(c1=O)c1nc3ccccc3nc1n2-c1ccc(C)cc1 | . | 87 | . | . | . | . | 34 | . | Scp1 DSF=.
COC(=O)CC1(C(=O)OC)Nc2cc(Cl)c(Cl)cc2S(=O)(=O)N1O (stereo not drawn) | . | / | . | / | . | . | / | /
CCC(=O)c1ccc(OCC(=O)NCC2(N3CCCCC3)CCCCC2)cc1 | . | . | . | . | . | . | / | /
Cc1cccc(C)c1-n1nnnc1C1(C)CCC(=O)N1C1CC1 (stereo not drawn) | / | / | . | / | / | . | / | /
SMILES | DNMT1 block | Scp-1 inhibitor | LMPTP block | HKDC1 inh | STEP block | SUMO1 PPI mod | Scp1 confirm | Scp-1 MG ctr | others
CCOc1cc(/C=N/NC(=O)CSc2nnc(C)s2)ccc1OCc1ccccc1Cl | . | 78 | . | . | . | . | 37 | . | Scp1 DSF=.
C[n+]1cn(CC(O)COCc2ccccc2)c2ccccc21 (stereo not drawn) | . | 71.0 | . | . | . | . | 71.1 | . | Scp1 DSF=.
C[C@H](NC(=O)c1nc[nH]c1C(=O)N1CCc2ccccc2C1)C(=O)OCc1ccccc1 | . | . | . | . | . | . | / | /
NC(=O)c1ccccc1NC(=O)c1cccc(C(=O)Nc2ccccc2C(N)=O)n1 | . | . | . | . | . | . | / | /
Cc1cccc(NC(=O)CNC(=O)c2ccc3nc[nH]c3c2)c1C | . | 67.6 | . | . | . | . | 50.6 | . | Scp1 DSF=.
COCCNC(=O)C1c2ccccc2C(=O)N(CCOC)C1c1ccc(F)cc1 (stereo not drawn) | . | 52.2 | . | . | . | . | . | .
O=C(CN1C(=O)NC2(CCCC2)C1=O)N1CCN(Cc2ccccc2)CC1 | . | . | . | . | . | . | / | /
Cc1ccc(C(c2ccc(C)c(C)c2)C(O)C2OC(=O)C(O)C2O)cc1C (stereo not drawn) | . | 53.0 | . | . | . | . | . | .
Clc1ccc(NNc2ccnc3cc(Cl)ccc23)cc1 | . | . | . | . | . | . | / | /
O=C(COC(=O)c1ccc(NS(=O)(=O)c2cccs2)cc1)Nc1nc2c(F)c(F)c(F)cc2s1 | . | 50.9 | . | . | . | . | 65.4 | . | Scp1 DSF=26.3
Cc1c(Cc2ccccc2)c(=O)[nH]c(=O)n1C | . | . | . | . | . | . | / | /
